# Laboratory results from ChEMBL document CHEMBL4715736, “Identification of anticancer agents based on the thieno[2,3-b]pyridine and 1H-pyrazole molecular scaffolds” (2016).
# Legend:
# Format in all cases: functional
# Malme-3M [1] = assay: Growth inhibition of human Malme-3M cells assessed as cell growth at 100 uM incubated for 48 hrs by sulforhodamine B assay relative to control; conditions: read-out: Activity
# MDA-MB-435 = assay: Growth inhibition of human MDA-MB-435 cells assessed as cell growth at 1 uM incubated for 48 hrs by sulforhodamine B assay relative to control; conditions: read-out: Activity
# SNB-19 = assay: Growth inhibition of human SNB-19 cells assessed as cell growth at 1 uM incubated for 48 hrs by sulforhodamine B assay relative to control; conditions: read-out: Activity
# MCF7 = assay: Growth inhibition of human MCF7 cells incubated for 48 hrs by sulforhodamine B assay; conditions: for CC50: read-out: LC50 (the source's name)
# Method in brief: (§1)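 NCI60 panel at the NCI Developmental Therapeutics Program. Only compounds active in the 10 µM screen went to dose-response testing. GI50, the concentration giving 50% of maximal inhibition of proliferation, and TGI, the concentration giving total growth inhibition, were derived from the dose-response curves.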
# K562 = assay: Growth inhibition of human K562 cells assessed as cell growth at 0.1 uM incubated for 48 hrs by sulforhodamine B assay relative to control; conditions: read-out: Activity
# SW-620 [2] = assay: Growth inhibition of human SW-620 cells assessed as cell growth at 100 uM incubated for 48 hrs by sulforhodamine B assay relative to control; conditions: read-out: Activity
# SF-539 = assay: Growth inhibition of human SF-539 cells assessed as cell growth at 1 uM incubated for 48 hrs by sulforhodamine B assay relative to control; conditions: read-out: Activity
# HOP-92 [3] = assay: Growth inhibition of human HOP-92 cells assessed as cell growth at 0.01 uM incubated for 48 hrs by sulforhodamine B assay relative to control; conditions: read-out: Activity
# ACHN [4] = assay: Growth inhibition of human ACHN cells incubated for 48 hrs by sulforhodamine B assay; conditions: for CC50: read-out: LC50 (the source's name)
# Method in brief: (§2)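 NCI Developmental Therapeutics Program NCI60 panel. Compounds that were active in the 10 µM one-dose screen went on to dose–response testing. Growth at each concentration is expressed relative to untreated control (100%). GI50 (concentration giving 50% of maximal inhibition of proliferation) and TGI (concentration giving total growth inhibition) were derived from the curves.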
# U-251 [5] = assay: Growth inhibition of human U-251 cells assessed as cell growth at 1 uM incubated for 48 hrs by sulforhodamine B assay relative to control; conditions: read-out: Activity
# BT-549 = assay: Growth inhibition of human BT-549 cells assessed as cell growth at 100 uM incubated for 48 hrs by sulforhodamine B assay relative to control; conditions: read-out: Activity
# U-251 [6] = assay: Growth inhibition of human U-251 cells assessed as cell growth at 0.1 uM incubated for 48 hrs by sulforhodamine B assay relative to control; conditions: read-out: Activity
# Malme-3M [7] = assay: Growth inhibition of human Malme-3M cells assessed as cell growth at 0.1 uM incubated for 48 hrs by sulforhodamine B assay relative to control; conditions: read-out: Activity
# MDA-MB-468 [8] = assay: Growth inhibition of human MDA-MB-468 cells assessed as cell growth at 1 uM incubated for 48 hrs by sulforhodamine B assay relative to control; conditions: read-out: Activity
# A498 = assay: Growth inhibition of human A498 cells assessed as cell growth at 100 uM incubated for 48 hrs by sulforhodamine B assay relative to control; conditions: read-out: Activity; method in brief: as §2
# A549 = assay: Growth inhibition of human A549/ATCC cells assessed as cell growth at 1 uM incubated for 48 hrs by sulforhodamine B assay relative to control; conditions: read-out: Activity; method in brief: as §2
# UACC-62 = assay: Growth inhibition of human UACC-62 cells assessed as cell growth at 0.01 uM incubated for 48 hrs by sulforhodamine B assay relative to control; conditions: read-out: Activity
# NCI-H23 = assay: Growth inhibition of human NCI-H23 cells assessed as cell growth at 1 uM incubated for 48 hrs by sulforhodamine B assay relative to control; conditions: read-out: Activity
# T47D = assay: Growth inhibition of human T47D cells assessed as cell growth at 100 uM incubated for 48 hrs by sulforhodamine B assay relative to control; conditions: read-out: Activity
# ACHN [9] = assay: Growth inhibition of human ACHN cells assessed as cell growth at 0.1 uM incubated for 48 hrs by sulforhodamine B assay relative to control; conditions: read-out: Activity
# RPMI-8226 = assay: Growth inhibition of human RPMI-8226 cells incubated for 48 hrs by sulforhodamine B assay
# Method in brief: (§3)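 NCI DTP 60-line human tumour panel. Dose-response curves were run only for ligands active in the initial 10 µM screen. GI50 (concentration giving 50% of maximal inhibition of proliferation) and TGI (concentration giving total growth inhibition) were derived from these curves.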
# LOX IMVI = assay: Growth inhibition of human LOX IMVI cells assessed as cell growth at 100 uM incubated for 48 hrs by sulforhodamine B assay relative to control; conditions: read-out: Activity
# OVCAR-4 = assay: Growth inhibition of human OVCAR-4 cells assessed as cell growth at 0.1 uM incubated for 48 hrs by sulforhodamine B assay relative to control; conditions: read-out: Activity
# SW-620 [10] = assay: Growth inhibition of human SW-620 cells assessed as cell growth at 1 uM incubated for 48 hrs by sulforhodamine B assay relative to control; conditions: read-out: Activity
# OVCAR-3 [11] = assay: Growth inhibition of human OVCAR-3 cells assessed as cell growth at 0.01 uM incubated for 48 hrs by sulforhodamine B assay relative to control; conditions: read-out: Activity
# HOP-92 [12] = assay: Growth inhibition of human HOP-92 cells assessed as cell growth at 100 uM incubated for 48 hrs by sulforhodamine B assay relative to control; conditions: read-out: Activity
# MDA-MB-468 [13] = assay: Growth inhibition of human MDA-MB-468 cells assessed as cell growth at 100 uM incubated for 48 hrs by sulforhodamine B assay relative to control; conditions: read-out: Activity
# M14 = assay: Growth inhibition of human M14 cells assessed as cell growth at 100 uM incubated for 48 hrs by sulforhodamine B assay relative to control; conditions: read-out: Activity
# SK-MEL-28 = assay: Growth inhibition of human SK-MEL-28 cells assessed as cell growth at 0.01 uM incubated for 48 hrs by sulforhodamine B assay relative to control; conditions: read-out: Activity
# 786-0 = assay: Growth inhibition of human 786-0 cells assessed as cell growth at 100 uM incubated for 48 hrs by sulforhodamine B assay relative to control; conditions: read-out: Activity
# KM12 = assay: Growth inhibition of human KM12 cells incubated for 48 hrs by sulforhodamine B assay; method in brief: as §1
# OVCAR-3 [14] = assay: Growth inhibition of human OVCAR-3 cells assessed as cell growth at 0.1 uM incubated for 48 hrs by sulforhodamine B assay relative to control; conditions: read-out: Activity
# IGROV-1 = assay: Growth inhibition of human IGROV-1 cells assessed as cell growth at 0.1 uM incubated for 48 hrs by sulforhodamine B assay relative to control; conditions: read-out: Activity
# SF-295 = assay: Growth inhibition of human SF-295 cells assessed as cell growth at 0.01 uM incubated for 48 hrs by sulforhodamine B assay relative to control; conditions: read-out: Activity
# SK-MEL-2 = assay: Growth inhibition of human SK-MEL-2 cells incubated for 48 hrs by sulforhodamine B assay; method in brief: as §3
smiles,measurement,setting,value
Nc1c(C(=O)Nc2ccccc2)sc2nc3c(cc12)CN(Cc1ccccc1)CC3,growth at 100 µM,Malme-3M [1],14%
same,growth at 1 µM,MDA-MB-435,68%
same,growth at 1 µM,SNB-19,88%
same,GI50,MCF7,12.1 µM
same,TGI,MCF7,> 100 µM
same,CC50,MCF7,> 100 µM
same,growth at 0.1 µM,K562,99%
same,growth at 100 µM,SW-620 [2],23%
same,growth at 1 µM,SF-539,83%
same,growth at 0.01 µM,HOP-92 [3],92%
same,GI50,ACHN [4],5.5 µM
same,TGI,ACHN [4],> 100 µM
same,CC50,ACHN [4],> 100 µM
same,growth at 1 µM,U-251 [5],101%
same,growth at 100 µM,BT-549,-2%
same,growth at 0.1 µM,U-251 [6],98%
same,growth at 0.1 µM,Malme-3M [7],88%
same,growth at 1 µM,MDA-MB-468 [8],87%
same,growth at 100 µM,A498,42%
same,growth at 1 µM,A549,88%
same,growth at 0.01 µM,UACC-62,95%
same,growth at 1 µM,NCI-H23,101%
same,growth at 100 µM,T47D,19%
same,growth at 0.1 µM,ACHN [9],91%
same,GI50,RPMI-8226,55.8 µM
same,LC50,RPMI-8226,> 100 µM
same,TGI,RPMI-8226,> 100 µM
same,growth at 100 µM,LOX IMVI,20%
same,growth at 0.1 µM,OVCAR-4,91%
same,growth at 1 µM,SW-620 [10],86%
same,growth at 0.01 µM,OVCAR-3 [11],98%
same,growth at 100 µM,HOP-92 [12],-30%
same,growth at 100 µM,MDA-MB-468 [13],22%
same,growth at 100 µM,M14,35%
same,growth at 0.01 µM,SK-MEL-28,100%
same,growth at 100 µM,786-0,22%
same,GI50,KM12,19.1 µM
same,LC50,KM12,> 100 µM
same,TGI,KM12,> 100 µM
same,growth at 0.1 µM,OVCAR-3 [14],100%
same,growth at 0.1 µM,IGROV-1,98%
same,growth at 0.01 µM,SF-295,96%
same,GI50,SK-MEL-2,20.3 µM
same,LC50,SK-MEL-2,> 100 µM
same,TGI,SK-MEL-2,> 100 µM
Cc1cc(C)c(NC(=O)c2sc3nc4c(cc3c2N)CN(Cc2ccccc2)CC4)c(C)c1,growth at 100 µM,Malme-3M [1],-17%
same,growth at 1 µM,MDA-MB-435,20%
same,growth at 1 µM,SNB-19,87%
same,GI50,MCF7,1.61 µM
same,TGI,MCF7,32.2 µM
same,CC50,MCF7,> 100 µM
same,growth at 0.1 µM,K562,105%
same,growth at 100 µM,SW-620 [2],-43%
same,growth at 1 µM,SF-539,88%
same,growth at 0.01 µM,HOP-92 [3],85%
same,GI50,ACHN [4],6.31 µM
same,TGI,ACHN [4],> 100 µM
same,CC50,ACHN [4],> 100 µM
same,growth at 1 µM,U-251 [5],92%
same,growth at 100 µM,BT-549,-9%
same,growth at 0.1 µM,U-251 [6],96%
same,growth at 0.1 µM,Malme-3M [7],102%
same,growth at 1 µM,MDA-MB-468 [8],63%
same,growth at 100 µM,A498,-2%
same,growth at 1 µM,A549,90%
same,growth at 0.01 µM,UACC-62,101%
same,growth at 1 µM,NCI-H23,93%
same,growth at 100 µM,T47D,1%
same,growth at 0.1 µM,ACHN [9],100%
same,GI50,RPMI-8226,3.18 µM
same,LC50,RPMI-8226,> 100 µM
same,TGI,RPMI-8226,35.1 µM
same,growth at 100 µM,LOX IMVI,-83%
same,growth at 0.1 µM,OVCAR-4,94%
same,growth at 1 µM,SW-620 [10],76%
same,growth at 0.01 µM,OVCAR-3 [11],104%
same,growth at 100 µM,HOP-92 [12],-7%
same,growth at 100 µM,MDA-MB-468 [13],-1%
same,growth at 100 µM,M14,-18%
same,growth at 0.01 µM,SK-MEL-28,97%
same,GI50,KM12,3.26 µM
same,LC50,KM12,> 100 µM
same,TGI,KM12,43.1 µM
same,growth at 0.1 µM,OVCAR-3 [14],105%
same,growth at 0.1 µM,IGROV-1,94%
same,growth at 0.01 µM,SF-295,86%
same,GI50,SK-MEL-2,5.59 µM
same,LC50,SK-MEL-2,> 100 µM
same,TGI,SK-MEL-2,> 100 µM
CN1CCc2nc3sc(C(N)=O)c(N)c3c(-c3cccs3)c2C1,growth at 100 µM,Malme-3M [1],-11%
same,growth at 1 µM,MDA-MB-435,90%
same,growth at 1 µM,SNB-19,104%
same,GI50,MCF7,4.1 µM
same,TGI,MCF7,> 100 µM
same,CC50,MCF7,> 100 µM
same,growth at 0.1 µM,K562,97%
same,growth at 100 µM,SW-620 [2],3%
same,growth at 1 µM,SF-539,90%
same,growth at 0.01 µM,HOP-92 [3],127%
same,growth at 1 µM,U-251 [5],90%
same,growth at 100 µM,BT-549,-8%
same,growth at 0.1 µM,U-251 [6],98%
same,growth at 0.1 µM,Malme-3M [7],111%
same,growth at 1 µM,MDA-MB-468 [8],77%
same,growth at 100 µM,A498,-23%
same,growth at 1 µM,A549,91%
same,growth at 0.01 µM,UACC-62,99%
same,growth at 1 µM,NCI-H23,89%
same,growth at 100 µM,T47D,2%
same,GI50,RPMI-8226,4.41 µM
same,LC50,RPMI-8226,> 100 µM
same,TGI,RPMI-8226,> 100 µM
same,growth at 100 µM,LOX IMVI,2%
same,growth at 0.1 µM,OVCAR-4,107%
same,growth at 1 µM,SW-620 [10],116%
same,growth at 0.01 µM,OVCAR-3 [11],110%
same,growth at 100 µM,HOP-92 [12],-1%
same,growth at 100 µM,MDA-MB-468 [13],-59%
same,growth at 100 µM,M14,-27%
same,growth at 0.01 µM,SK-MEL-28,106%
same,growth at 100 µM,786-0,15%
same,GI50,KM12,2.7 µM
same,LC50,KM12,> 100 µM
same,TGI,KM12,> 100 µM
same,growth at 0.1 µM,OVCAR-3 [14],99%
same,growth at 0.1 µM,IGROV-1,116%
same,growth at 0.01 µM,SF-295,93%
same,GI50,SK-MEL-2,2.67 µM
same,LC50,SK-MEL-2,> 100 µM
same,TGI,SK-MEL-2,6.22 µM
